Assay outcomes: PubChem BioAssay, several laboratories
Shown are actives, neighbours in structure and some others; about 3.1% of the full set was active somewhere.
HKDC1 inhibitor: inhibitors of human hexokinase HKDC1 | Q2TB90 | recombinant HKDC1, G6PDH/diaphorase resazurin coupled fluorescence | inhibition, % at 20 µM | actives 0.16% (n = 340,000) | AID 493160;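 active = inhibition above about 35% when tested at 20 µM, limit read from the data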;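 also: plate controls were DMSO wells with enzyme for no effect and DMSO wells lacking enzyme for full effect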
Target sequence (Q2TB90 whole entry, looked up): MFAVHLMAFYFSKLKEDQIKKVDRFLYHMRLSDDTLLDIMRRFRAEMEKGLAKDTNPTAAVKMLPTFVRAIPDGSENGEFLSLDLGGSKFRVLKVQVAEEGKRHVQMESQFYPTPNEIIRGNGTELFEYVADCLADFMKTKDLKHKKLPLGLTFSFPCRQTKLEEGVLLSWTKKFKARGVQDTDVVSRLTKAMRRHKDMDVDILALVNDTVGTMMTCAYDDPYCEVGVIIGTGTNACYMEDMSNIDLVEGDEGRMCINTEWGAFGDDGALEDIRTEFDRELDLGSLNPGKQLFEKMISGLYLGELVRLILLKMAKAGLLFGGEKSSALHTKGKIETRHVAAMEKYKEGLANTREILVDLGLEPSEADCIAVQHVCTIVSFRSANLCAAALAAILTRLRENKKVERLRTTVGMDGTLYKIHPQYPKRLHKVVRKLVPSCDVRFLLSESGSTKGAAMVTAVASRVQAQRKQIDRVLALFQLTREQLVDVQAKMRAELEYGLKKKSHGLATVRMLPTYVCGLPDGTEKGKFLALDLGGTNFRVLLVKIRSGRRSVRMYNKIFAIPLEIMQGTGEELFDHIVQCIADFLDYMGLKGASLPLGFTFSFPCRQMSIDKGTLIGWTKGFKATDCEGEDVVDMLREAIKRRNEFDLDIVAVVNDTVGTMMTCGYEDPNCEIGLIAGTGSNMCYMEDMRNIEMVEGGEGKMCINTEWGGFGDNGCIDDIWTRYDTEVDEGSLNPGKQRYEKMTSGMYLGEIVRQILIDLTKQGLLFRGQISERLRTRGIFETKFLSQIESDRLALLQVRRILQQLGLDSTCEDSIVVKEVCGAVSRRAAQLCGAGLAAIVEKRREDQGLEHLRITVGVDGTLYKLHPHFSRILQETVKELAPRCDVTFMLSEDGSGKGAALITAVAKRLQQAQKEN
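Material: recombinant HKDC1 hexokinase; Amount: HKDC1 at 5 µg/mL; Medium: Tris pH 8.0 buffer with MgCl2, Tween-20, BSA, BME; Schedule: 90 min reaction incubation at room temperature, dark; Technique: coupled resazurin fluorescence, excitation 525 nm, emission 613 nm.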
Hsp70 act: Hsp70 transcriptional activation, primary screen; HeLa Hsp70 promoter luciferase reporter, luminescence; scaled: vehicle 0, proteasome-inhibitor control 100%; activation, % at 10 µM; actives 0.04% (n = 200,000); AID 1203;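 active = activation above the mean across all tested compounds plus 3 SD, cutoff set per campaign, cut at about 5.5% in these data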;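 also: 100% = MG132 at 30 µM as the positive control and 0% = DMSO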
HSP90 inh: HSP90 refolding inhibition in rabbit reticulocyte lysate; luciferase refolding luminescence, 3 h; inhibition, % at 5.6 µM; actives 0.91% (n = 290,000);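 active = inhibition above the screen-wide mean plus 3 SD, computed separately per campaign, cut at about 16% in these data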;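 also: 0% = DMSO wells and 100% = 60 µM geldanamycin wells; inhibitors lower the luminescence because luciferase stays unfolded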
Tb hexokinase: T. brucei hexokinase 1 inhibition | recombinant TbHK1, G6PDH-coupled NADH A340 | inhibition, % at 10 µM | actives 0.11% (n = 220,000);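 active = inhibition of 50% or more in the single-dose primary screen; inactive = inhibition below 50%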
HSF1 inh: HSF1 inhibition | actives 0.77% (n = 300,000) | NIH3T3-HGL HSE-luciferase, MG132-induced, luminescence 8 h; stronger effect = lower value | activity change, negative = inhibition, % at 7.5 µM (by protocol) | AID 2098;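 active = more than half of replicate wells show activity change below -50%, luminescence cut by over half; inconclusive = some wells, but at most half, below -50%; inactive = no replicate well below -50%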;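 also: luciferase reports HSF-1 transcriptional activity via heat shock element; 0% = median of DMSO wells and -100% = zero luminescence signal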
HSF-1 act: increases HSF-1 driven luciferase reporter signal; actives 1.7% (n = 300,000); activation, % at 9 µM; NIH3T3-HGL HSF-1 luciferase reporter, MG132, 8 h; 100% = twice DMSO control signal;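 active = mean replicate activation of at least 50% with a set share of replicates each reaching 50%; inconclusive = only one of those two conditions met; inactive = mean below 50% and too few replicates reaching it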;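 also: 0% = median of the neutral control wells and 100% = twice that signal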
* = called active by the depositor; ? = inconclusive; nt = no result shown.

SMILES	HKDC1 inhibitor	Hsp70 act	HSP90 inh	Tb hexokinase	HSF1 inh	HSF-1 act
Cc1ccccc1Oc1nc2c(C)cccn2c(=O)c1/C=C(\C#N)C(=O)Nc1c(C)n(C)n(-c2ccccc2)c1=O	3	0	0	-13	105	137*
COc1ccc(CNS(=O)(=O)c2cc3c4c(c2)C(C)C(=O)N4CCC3)cc1 (centres undefined)	-2	nt	-2	nt	0	6
NC(=O)CC(NC(=O)c1ccc(Br)cc1)c1ccc(NC2CCCCCCC2)c([N+](=O)[O-])c1 (centres undefined)	-1	nt	3	nt	19	30
O=c1c(=NNc2ccccc2Cl)c(=O)c2ccccc12	-2	0	26*	-13	nt	nt
COc1ccccc1/C=C/c1nc2ccccc2c(=O)o1	3	nt	8	nt	24	27
O=C(CC1CCCCC1)NCc1ccccn1	1	0	-1	2	-90*	-92
O=C(Nc1ccc2[nH]ccc2c1)c1cccs1	-4	nt	3	-17	20	58*
COCCOC(=O)c1c(NC(=O)CN2CCc3ccccc32)sc(C(N)=O)c1C	-6	nt	6	-11	5	6
CC1CCCC(C)N1C(=O)CSc1ccc(-c2ccc3c(c2)OCCO3)nn1 (centres undefined)	2	nt	-2	nt	-88*	-91
CCOc1ccc(CNCCCSc2ncccn2)cc1	5	nt	-3	nt	-2	2
CN(C)c1ccc(NS(=O)(=O)c2cc(Cl)ccc2Cl)cc1	3	0	-1	34	-56*	-61
CCCn1c(N)c(N(CCOC)C(=O)c2ccc(S(=O)(=O)N3CCOCC3)cc2)c(=O)[nH]c1=O	3	nt	nt	nt	nt	nt
O=C(O)C(=Cc1cccc([N+](=O)[O-])c1)c1ccc(Cl)cc1	5	nt	nt	nt	nt	nt
O=C(CN1C(=O)c2ccccc2C1=O)NCCc1c[nH]c2ccc(Cl)cc12	15	0	5	28	7	11
CC(NCC(=O)Nc1ccccc1C(=O)NC1CC1)c1ccc(F)cc1F (centres undefined)	0	nt	nt	nt	nt	nt
Cc1nc(NC(=O)c2ccccc2)sc1C	5	nt	7	nt	32	58*
COc1ccc(/C=N/n2c(C)nc3ccccc3c2=O)cc1	-3	nt	0	nt	-7	28
O=C(Nc1nc(-c2ccccn2)cs1)c1ccc(Cl)s1	-6	0	-5	-18	228	223*
C/C(=C\C(=O)c1ccccc1)NCc1ccc(F)cc1	2	0	4	-13	27	65*
Cc1ccc2cc(NC(=O)CC(CC(=O)O)c3ccccc3)ccc2n1 (centres undefined)	10	nt	-7	nt	3	-5
COc1ccc(C(=O)Nc2cnccn2)cc1[N+](=O)[O-]	-3	nt	4	nt	-3	-2
CCOP(=O)(OCC)c1nc(-c2cccc3ccccc23)oc1N1CCOCC1	-9	0	1	-23	22	74*
O=C(Nc1ccc(Br)cn1)c1ccc(Br)s1	-2	nt	5	nt	37	70*
CCOc1cc(/C=N/NC(=O)CN2CCCCC2)ccc1OCc1cccc(Cl)c1	-8	0	2	6	5	6
CC(=O)c1ccc(NC(=O)C(C)Sc2nnc(C3CCCCC3)o2)cc1 (centres undefined)	nt	nt	1	nt	0	-4
SMILES	HKDC1 inhibitor	Hsp70 act	HSP90 inh	Tb hexokinase	HSF1 inh	HSF-1 act
NNC(=O)c1ccc(Cn2cc(Br)cn2)o1	-1	nt	0	0	0	8
O=C(NC(=C(Cl)Cl)S(=O)(=O)c1ccc(Cl)cc1)c1ccccc1	17	nt	1	-3	57	67*
C/C(CC(=O)Nc1cccc(Cl)c1Cl)=N\NC(=O)c1ccccc1N	-5	0	2	-2	25	55*
COc1ccccc1NC(=O)N1CCC(NC(=O)C2CCCCC2)CC1	-4	nt	3	nt	-9	-3
COc1ccc2[nH]c(C(=O)NCc3ccccc3)c(C)c2c1	0	nt	6	nt	8	6
COc1ccccc1Oc1cc(C#N)c(C#N)cc1-n1nnc2ccccc21	16	0	-2	0	46	79*
Cc1ccc(NC(=O)CN(C)C(=O)c2cc(S(=O)(=O)N(C)C)ccc2N2CCCC2)cc1	-7	nt	nt	nt	-2	-11
COc1ccc(OCC(=O)Nc2ccc3c(c2)nc(CCN2CCC(C)CC2)n3C)cc1	-5	nt	0	nt	20	30
CC(=O)N1CCC(C(=O)Nc2ccc(S(=O)(=O)NCCc3ccccc3)cc2)CC1	-7	nt	-2	nt	7	14
CC(=O)Nc1cccc(NC(=O)CS(=O)(=O)c2cn(CC(=O)N(C(C)C)C(C)C)c3ccccc23)c1	-3	nt	-3	nt	-2	-2
O=C1c2cccc3cccc(c23)C(=O)N1CCN1CCN(CC(O)COc2ccc3ccccc3c2)CC1 (centres undefined)	-9	0	3	-23	17	17
O=[N+]([O-])c1cccc(-c2noc(-c3cccs3)n2)c1	-4	nt	-6	-20	43	57*
O=C(c1cn(Cc2ccccc2)nc1-c1ccccc1)N1CCN(c2ccccn2)CC1	0	nt	nt	nt	nt	nt
CCC(=O)N1CCc2cc(S(=O)(=O)NCCC(=O)Nc3ccccc3C)ccc21	-3	0	3	-9	-65*	-72
COc1cccc(NC(=S)N(CCCN2CCN(C)CC2)Cc2ccco2)c1	1	0	0	-3	21	61*
Cc1ccc2nc(COc3ccc(Cl)cc3)cc(=O)n2c1	-6	0	1	-1	45	66*
O=C(CSc1nnc(SCc2ccc(Cl)cc2)s1)N/N=C/c1c(Cl)cccc1Cl	3	0	1	11	28	60*
COc1cc(/C=N/Nc2snc(SC)c2C#N)ccc1O	-10	0	-2	-16	46	75*
Cc1ccc(NC(=O)C2CCCN(c3ncccn3)C2)cc1F (centres undefined)	-6	0	-3	-2	23	60*
CCOC(=O)N1CCN(C(=O)c2cc(COc3cccc(C(F)(F)F)c3)on2)CC1	-3	nt	-4	nt	20	26
O=C(Nc1ccccc1C(=O)N1CCCC1)c1ncoc1-c1cccc(Cl)c1	-4	nt	1	nt	22	62*
CCC(=O)N1CCN(c2ccccc2NC(=O)c2ccc([N+](=O)[O-])o2)CC1	0	nt	-2	nt	25	22
Cc1cccc(/C(N)=N/OC(=O)c2ccc(Br)o2)c1	-6	0	0	0	27	47
COc1ccc(OC)c(NC(=O)CCN2CCN(c3ccccc3OC)CC2)c1	-8	nt	2	nt	0	10
Cc1cc(C)c2cc(CN(Cc3ccco3)C(=S)NCC3CCCO3)c(=O)[nH]c2c1 (centres undefined)	5	0	0	-19	193	299*
